The text below walks through data of ChEMBL document CHEMBL1127471, “Tricyclic analogues of acyclovir and ganciclovir. Influence of substituents in the heterocyclic moiety on the antiviral activity” (1994).

What all share (type): functional
Test [1] is described as follows: The minimum inhibitory concentration was measured on E6SM cells against Herpes simplex virus type 1 (McIntyre strain). As to conditions: Human alphaherpesvirus 1. In short, it runs like this: (§1)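 Antiviral endpoint was the concentration reducing virus-induced cytopathicity by 50% in […] cell cultures. Values are means of two to six independent determinations.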

The subject of test [2] is Human alphaherpesvirus 3. Nature of the test: The minimum inhibitory concentration was measured on HEL cells against TK-Varicella zoster virus (07/1 strain). In outline: (§2)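 Antiviral endpoint was the concentration reducing virus plaque formation by 50% in HEL cell cultures. Values are means of two to six independent determinations.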
The test system of test [3] is Cytomegalovirus. Kind of test: The minimum inhibitory concentration was measured on HEL cells against Cytomegalovirus virus (Davis strain). Conditions: Human betaherpesvirus 5. In outline: as §2
Test [4] has as its system Human alphaherpesvirus 3. Nature of the test: The minimum inhibitory concentration was measured on HEL cells against Varicella zoster virus (OKA strain). Conditions: Human alphaherpesvirus 3, oka. In outline:
as §2

In test [5] the test system is E6SM. Kind of test: The minimum inhibitory concentration was measured on E6SM cells for morphological alteration. Conditions: Homo sapiens. In short, it runs like this: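 In uninfected E6SM cells, the value is the concentration giving a microscopically detectable change in normal cell morphology. Values are means of two to six independent determinations.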
Test [6] concerns Human betaherpesvirus 5. Kind of test: The minimum inhibitory concentration was measured on HEL cells against Cytomegalovirus virus (AD-169 strain). In outline: as §2
The subject of test [7] is Human alphaherpesvirus 1. Kind of test: The minimum inhibitory concentration was measured on E6SM cells against Herpes simplex virus type 1 (F strain). In outline:
as §1

In test [8] the test system is HEL. Nature of the test: The […] was measured on HEL cells in cell growth. Conditions: Homo sapiens.
Test [9] has as its system Vaccinia virus. Nature of the test: The minimum inhibitory concentration was measured on E6SM cells against Vaccinia virus. Conditions: Orthopoxvirus vaccinia. In short, it runs like this: as §1
Test [10] has as its system Human alphaherpesvirus 3. Kind of test: The minimum inhibitory concentration was measured on HEL cells against TK-Varicella zoster virus (YS-R strain). As to conditions: Human alphaherpesvirus 3, ys-r. In short, it runs like this: as §2
Test [11] relates to Human alphaherpesvirus 1. Nature of the test: The minimum inhibitory concentration was measured on E6SM cells against TK+/TK-Herpes simplex virus type 1 (VMW1837 strain). In short, it runs like this:
as §1

For test [12], the system named is Human alphaherpesvirus 3. Kind of test: The minimum inhibitory concentration was measured on HEL cells against Varicella zoster virus (YS strain). In short, it runs like this:
as §2

Test [13] in a line: The minimum inhibitory concentration was measured against Herpes simplex virus type 1 (KOS strain) on E6SM cells. Conditions: Human alphaherpesvirus 1. In outline: as §1
The subject of test [14] is Human alphaherpesvirus 1. Kind of test: The minimum inhibitory concentration was measured on E6SM cells against TK-Herpes simplex virus type 1 (B2006 strain). In outline:
as §1

Test [15] relates to HEL. Nature of the test: The minimum inhibitory concentration was measured on E6SM cells against Vesicular stomatitis virus. As to conditions: Homo sapiens. In outline: as §1
The test system of test [16] is HEL. Kind of test: The minimum inhibitory concentration was measured on HEL cells against Cytomegalovirus virus (Davis strain); (<400>100). Conditions: Homo sapiens. In short, it runs like this: as §2
Test [17] has as its system HEL. Kind of test: The minimum inhibitory concentration was measured on HEL cells against Cytomegalovirus virus (AD-169 strain); (<400>100). Conditions: Homo sapiens. In outline:
as §2

Test [18] has as its system HEL. Kind of test: The minimum inhibitory concentration was measured on HEL cells against Cytomegalovirus virus (AD-169 strain); (<100>40). Conditions: Homo sapiens. In short, it runs like this: as §2
Test [19] has as its system HEL. Nature of the test: The minimum inhibitory concentration was measured on HEL cells against Cytomegalovirus virus (Davis strain); (<100>40). As to conditions: Homo sapiens. In outline: as §2

In brackets after ≈: the same amount, converted by molar mass.

As to `CC(C)(C)c1cn2c(O)c3c(nc2n1)N(COC(CO)CO)CN3`, the MIC is 0.1 µg/mL (≈ 0.296 µM) in [1]; 50 µg/mL (≈ 148 µM) in test [2]; over 50 µg/mL in test [3]; 5 µg/mL (≈ 14.8 µM) in [4]; over 175 µg/mL in test [5]; over 50 µg/mL in [6]. The MIC in test [7] was 0.1 µg/mL (≈ 0.296 µM); in test [8], over 200 µg/mL; in [9], over 135 µg/mL; in test [10], 50 µg/mL (≈ 148 µM); in test [11], 0.7 µg/mL (≈ 2.07 µM); in test [12] it was over 20 µg/mL. Besides, the results for the MIC in test [13] and in [14] were 0.035 µg/mL (≈ 0.104 µM) and over 70 µg/mL, respectively.
Turning to `Nc1nc2c(ncn2COCCO)c(=O)[nH]1` [ACYCLOVIR], the MIC was 0.07 µg/mL (≈ 0.311 µM) in test [1]; 13.7 µg/mL (≈ 60.8 µM) in test [2]; 0.18 µg/mL (≈ 0.799 µM) in test [4]; 350 µg/mL (≈ 1550 µM) in [5]; 13.2 µg/mL (≈ 58.6 µM) in test [6]; 0.004 µg/mL (≈ 0.0178 µM) in test [7]. The MIC in test [8] was over 200 µg/mL; in test [9], over 180 µg/mL; in test [10], 4.7 µg/mL (≈ 20.9 µM); in test [11] it was 5 µg/mL (≈ 22.2 µM); in test [12], 0.38 µg/mL (≈ 1.69 µM); in test [13] it was 0.02 µg/mL (≈ 0.0888 µM). In addition, in [14], the MIC stood at 70 µg/mL (≈ 311 µM).
On to `CC(C)(C)c1cn2c(O)c3c(nc2n1)N(COCCO)CN3`, for which the MIC is 2 µg/mL (≈ 6.51 µM) in test [1]; 40 µg/mL (≈ 130 µM) in [2]; over 125 µg/mL in [15]; 1 µg/mL (≈ 3.25 µM) in test [4]; over 250 µg/mL in [5]; over 100 µg/mL in [16]. For the same molecule, the MIC in test [7] was 4 µg/mL (≈ 13 µM); in test [8] it was 167 µg/mL (≈ 543 µM); in [9], over 250 µg/mL; in test [10], 127 µg/mL (≈ 413 µM); in [17], over 100 µg/mL; in test [11] it was over 125 µg/mL. The MIC in test [12] came to 2.2 µg/mL (≈ 7.16 µM); in test [13] it was 4.5 µg/mL (≈ 14.6 µM).
As for `Cc1cn2c(O)c3c(nc2n1)N(COCCO)C(Br)N3` (centres undefined), the MIC in test [1] was 150 µg/mL (≈ 436 µM); in test [2], 180 µg/mL (≈ 523 µM); in test [4], 215 µg/mL (≈ 625 µM); in test [5], over 250 µg/mL; in [16], over 100 µg/mL; in test [7], 150 µg/mL (≈ 436 µM). Also, the MIC was over 200 µg/mL in test [8]; over 250 µg/mL in test [9]; 185 µg/mL (≈ 538 µM) in test [10]; over 100 µg/mL in test [17]; over 125 µg/mL in test [11]; 220 µg/mL (≈ 639 µM) in test [12]. The same molecule gave an MIC in [13] of 95 µg/mL (≈ 276 µM).
Take `Nc1nc2c(ncn2COC(CO)CO)c(=O)[nH]1` [GANCICLOVIR]: the MIC in test [1] was 0.004 µg/mL (≈ 0.0157 µM); in test [2], 1.5 µg/mL (≈ 5.88 µM); in [3] it was 0.9 µg/mL (≈ 3.53 µM); in test [4], 0.5 µg/mL (≈ 1.96 µM); in test [5], over 270 µg/mL; in [6], 1.5 µg/mL (≈ 5.88 µM). Moreover, the MIC is 0.004 µg/mL (≈ 0.0157 µM) in [7]; over 200 µg/mL in [8]; over 80 µg/mL in test [9]; 1.4 µg/mL (≈ 5.49 µM) in [10]; 0.08 µg/mL (≈ 0.313 µM) in test [11]; 1.4 µg/mL (≈ 5.49 µM) in test [12]. For the same molecule, the MIC in test [13] was determined as 0.003 µg/mL (≈ 0.0118 µM); in test [14], 4.5 µg/mL (≈ 17.6 µM).
In the case of `Cc1cn2c(O)c3c(nc2n1)N(COCCO)CN3`, the MIC was 1 µg/mL (≈ 3.77 µM) in test [1]; over 50 µg/mL in test [2]; over 50 µg/mL in test [3]; 4.6 µg/mL (≈ 17.3 µM) in [4]; over 190 µg/mL in test [5]; over 50 µg/mL in test [6]. For the same molecule, the MIC in test [7] was 0.58 µg/mL (≈ 2.19 µM); in test [8], over 200 µg/mL; in [9], over 190 µg/mL; in test [10], 70 µg/mL (≈ 264 µM); in test [11], 40 µg/mL (≈ 151 µM); in test [12] it was 9.4 µg/mL (≈ 35.4 µM). In addition, the figures for the MIC in [13] and in [14] were 0.8 µg/mL (≈ 3.02 µM) and 127 µg/mL (≈ 479 µM), respectively.
On to `OCC(CO)OCN1CNc2c1nc1nc(-c3ccccc3)cn1c2O`, for which the MIC is 0.005 µg/mL (≈ 0.014 µM) in [1]; 3 µg/mL (≈ 8.39 µM) in test [2]; 7 µg/mL (≈ 19.6 µM) in [3]; 0.4 µg/mL (≈ 1.12 µM) in [4]; over 175 µg/mL in test [5]; 20 µg/mL (≈ 56 µM) in [6]. The MIC in test [7] is 0.005 µg/mL (≈ 0.014 µM); in test [8], over 200 µg/mL; in [9], over 90 µg/mL; in test [10] it was 1 µg/mL (≈ 2.8 µM); in test [11] it was 0.5 µg/mL (≈ 1.4 µM); in [12], 3 µg/mL (≈ 8.39 µM). Besides, the MIC was 0.02 µg/mL (≈ 0.056 µM) in [13] and over 30 µg/mL in test [14].
Regarding `OCCOCN1CNc2c1nc1nc(-c3ccc(Br)cc3)cn1c2O`, the MIC was 0.2 µg/mL (≈ 0.492 µM) in test [1]; 125 µg/mL (≈ 308 µM) in [2]; over 40 µg/mL in [18]; 1 µg/mL (≈ 2.46 µM) in [4]; at least 70 µg/mL in test [5]; over 40 µg/mL in test [19]. Also, the MIC in test [7] is 2 µg/mL (≈ 4.92 µM); in test [8], over 200 µg/mL; in [9], over 70 µg/mL; in [10], 230 µg/mL (≈ 566 µM); in test [11], over 70 µg/mL; in [12], 4 µg/mL (≈ 9.85 µM). Moreover, the MIC in [13] amounted to 0.6 µg/mL (≈ 1.48 µM).
